# Results: ChEMBL document CHEMBL5724801, “EUbOPEN Chemogenomics Library - Multiplex” (2024)
# Where “and” joins values, the source holds several entries; their conditions need not be identical. Equal entries are not always repeated.
# Tested on: U2OS
# Assay: Multiplex assay against U2OS
# Assay type: toxicity, cell-based
# Settings: human
# Method in brief: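 Per cents of healthy-nucleus cells form the tubulin, mitochondrial-mass and membrane-permeability phenotype values. Live cells were stained at seeding with Hoechst33342, BioTracker Green Microtubule Cytoskeleton Dye, MitoTracker Red and Annexin V Alexa Fluor 680. After compound addition they were imaged on a CQ1 microscope at 37°C and 5% CO2, and CellPathfinder machine-learning gating split them into Hoechst high-intensity objects or normal cells, normal cells into healthy, pyknosed or fragmented nuclei, and pyknosed cells into mitotic or apoptotic.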
# [1] = 12 h, 1 µM, compound concentration 1 uM
# [2] = 12 h, 10 µM, compound concentration 10 uM
# [3] = 24 h, 1 µM, compound concentration 1 uM
# [4] = 24 h, 10 µM, compound concentration 10 uM
# [5] = 48 h, 1 µM, compound concentration 1 uM
# [6] = 48 h, 10 µM, compound concentration 10 uM
smiles,measurement,setting,value
Cl.Cl.N#Cc1ccc(O[C@@H]2c3ccccc3C[C@H]2N2CCC[C@@H](N)C2)c(Cl)c1,Population Apoptotic (%),[1],27.27% and 23.68%
same,Population Fragmented Nuclei (%),[1],3.65% and 1.32%
same,Population Healthy Nuclei (%),[1],79.64% and 73.51%
same,Population Hoechst High Intensity Objects (%),[1],0%
same,Population Membrane Permeable-Phenotype (%),[1],24.05% and 54.05%
same,Population Mitotic Cells (%),[1],72.73% and 76.32%
same,Population Normal (%),[1],100%
same,Population Pyknosed Nuclei (%),[1],16.72% and 25.17%
same,Population Tubulin-Different-Phenotype (%),[1],57.25% and 71.17%
same,Total Cell Count,[1],329 and 151
same,Population Apoptotic (%),[2],46.21% and 25.32%
same,Population Fragmented Nuclei (%),[2],4.14% and 2.88%
same,Population Healthy Nuclei (%),[2],56.8% and 40.29%
same,Population Hoechst High Intensity Objects (%),[2],0%
same,Population Membrane Permeable-Phenotype (%),[2],11.98% and 32.14%
same,Population Mitochondria Different-Phenotype (%),[2],63.54% and 89.29%
same,Population Mitotic Cells (%),[2],53.79% and 74.68%
same,Population Normal (%),[2],100%
same,Population Pyknosed Nuclei (%),[2],39.05% and 56.83%
same,Population Tubulin-Different-Phenotype (%),[2],88.02% and 89.29%
same,Total Cell Count,[2],338 and 139
same,Population Apoptotic (%),[3],47.5% and 39.47%
same,Population Fragmented Nuclei (%),[3],2.74% and 2.58%
same,Population Healthy Nuclei (%),[3],77.31% and 72.9%
same,Population Hoechst High Intensity Objects (%),[3],0%
same,Population Membrane Permeable-Phenotype (%),[3],19.35% and 35.4%
same,Population Mitotic Cells (%),[3],52.5% and 60.53%
same,Population Normal (%),[3],100%
same,Population Pyknosed Nuclei (%),[3],19.95% and 24.52%
same,Population Tubulin-Different-Phenotype (%),[3],32.58% and 69.03%
same,Total Cell Count,[3],401 and 155
same,Population Apoptotic (%),[4],64.9% and 68.09%
same,Population Fragmented Nuclei (%),[4],3.82% and 4.96%
same,Population Healthy Nuclei (%),[4],51.76% and 28.37%
same,Population Hoechst High Intensity Objects (%),[4],0%
same,Population Membrane Permeable-Phenotype (%),[4],9.09% and 12.5%
same,Population Mitochondria Different-Phenotype (%),[4],73.3% and 92.5%
same,Population Mitotic Cells (%),[4],35.1% and 31.91%
same,Population Normal (%),[4],100%
same,Population Pyknosed Nuclei (%),[4],44.41% and 66.67%
same,Population Tubulin-Different-Phenotype (%),[4],88.64% and 90%
same,Total Cell Count,[4],340 and 141
same,Population Apoptotic (%),[5],60.55% and 72.41%
same,Population Fragmented Nuclei (%),[5],2.44% and 3.43%
same,Population Healthy Nuclei (%),[5],79.8% and 63.43%
same,Population Hoechst High Intensity Objects (%),[5],0%
same,Population Mitotic Cells (%),[5],39.45% and 27.59%
same,Population Normal (%),[5],100%
same,Population Pyknosed Nuclei (%),[5],17.75% and 33.14%
same,Population Apoptotic (%),[6],73.29% and 91.21%
same,Population Fragmented Nuclei (%),[6],7.46% and 4.9%
same,Population Healthy Nuclei (%),[6],56.22% and 31.47%
same,Population Hoechst High Intensity Objects (%),[6],0% and 0.69%
same,Population Membrane Permeable-Phenotype (%),[6],5.75% and 15.56%
same,Population Mitochondria Different-Phenotype (%),[6],52.21% and 86.67%
same,Population Normal (%),[6],100% and 99.31%
same,Population Pyknosed Nuclei (%),[6],36.32% and 63.64%
same,Population Tubulin-Different-Phenotype (%),[6],66.37% and 84.44%
same,Total Cell Count,[6],402 and 144
CCN1CCN(Cc2ccc(Nc3ncc(F)c(-c4cc(F)c5nc(C)n(C(C)C)c5c4)n3)nc2)CC1.CS(=O)(=O)O,Population Apoptotic (%),[1],40% and 33.33%
same,Population Fragmented Nuclei (%),[1],3.09% and 3.21%
same,Population Healthy Nuclei (%),[1],86.11% and 81.41%
same,Population Hoechst High Intensity Objects (%),[1],0% and 0.64%
same,Population Membrane Permeable-Phenotype (%),[1],3.23% and 10.24%
same,Population Mitotic Cells (%),[1],60% and 66.67%
same,Population Normal (%),[1],100% and 99.36%
same,Population Pyknosed Nuclei (%),[1],10.8% and 15.38%
same,Population Tubulin-Different-Phenotype (%),[1],6.09% and 6.3%
same,Total Cell Count,[1],324 and 157
same,Population Apoptotic (%),[2],43.96% and 38.67%
same,Population Fragmented Nuclei (%),[2],4.12% and 4.26%
same,Population Healthy Nuclei (%),[2],70.88% and 42.55%
same,Population Hoechst High Intensity Objects (%),[2],0%
same,Population Membrane Permeable-Phenotype (%),[2],56.98% and 48.33%
same,Population Mitotic Cells (%),[2],56.04% and 61.33%
same,Population Normal (%),[2],100%
same,Population Pyknosed Nuclei (%),[2],25% and 53.19%
same,Population Tubulin-Different-Phenotype (%),[2],92.64% and 93.33%
same,Total Cell Count,[2],364 and 141
same,Population Apoptotic (%),[3],36.67% and 46.88%
same,Population Fragmented Nuclei (%),[3],2.68% and 4.65%
same,Population Healthy Nuclei (%),[3],82.68% and 76.74%
same,Population Hoechst High Intensity Objects (%),[3],0%
same,Population Membrane Permeable-Phenotype (%),[3],3.54% and 6.06%
same,Population Mitotic Cells (%),[3],63.33% and 53.12%
same,Population Normal (%),[3],100%
same,Population Pyknosed Nuclei (%),[3],14.63% and 18.6%
same,Population Tubulin-Different-Phenotype (%),[3],7.67% and 9.85%
same,Total Cell Count,[3],410 and 172
same,Population Apoptotic (%),[4],48.89% and 41.41%
same,Population Fragmented Nuclei (%),[4],5.44% and 6.04%
same,Population Healthy Nuclei (%),[4],59.59% and 27.52%
same,Population Hoechst High Intensity Objects (%),[4],0%
same,Population Membrane Permeable-Phenotype (%),[4],31.3% and 21.95%
same,Population Mitotic Cells (%),[4],51.11% and 58.59%
same,Population Normal (%),[4],100%
same,Population Pyknosed Nuclei (%),[4],34.97% and 66.44%
same,Population Tubulin-Different-Phenotype (%),[4],66.09% and 65.85%
same,Total Cell Count,[4],386 and 149
same,Population Apoptotic (%),[5],47.62% and 37.14%
same,Population Fragmented Nuclei (%),[5],4.31% and 6.15%
same,Population Healthy Nuclei (%),[5],83.37% and 75.9%
same,Population Hoechst High Intensity Objects (%),[5],0%
same,Population Membrane Permeable-Phenotype (%),[5],2.58% and 6.08%
same,Population Mitotic Cells (%),[5],52.38% and 62.86%
same,Population Normal (%),[5],100%
same,Population Pyknosed Nuclei (%),[5],12.33% and 17.95%
same,Population Tubulin-Different-Phenotype (%),[5],8.92% and 12.84%
same,Total Cell Count,[5],511 and 195
same,Population Apoptotic (%),[6],65% and 80.18%
same,Population Fragmented Nuclei (%),[6],3.14% and 4.64%
same,Population Healthy Nuclei (%),[6],34% and 21.85%
same,Population Hoechst High Intensity Objects (%),[6],0% and 0.66%
same,Population Membrane Permeable-Phenotype (%),[6],9.09%
same,Population Mitotic Cells (%),[6],35% and 19.82%
same,Population Normal (%),[6],100% and 99.34%
same,Population Pyknosed Nuclei (%),[6],62.86% and 73.51%
same,Population Tubulin-Different-Phenotype (%),[6],68.91% and 27.27%
same,Total Cell Count,[6],350 and 152
